Results published in ChEMBL document CHEMBL1275308, “Synthesis, analgesic and anti-inflammatory evaluation of some novel quinazoline derivatives” (Eur J Med Chem, 2010).
The source made the active and inactive calls.

Key:
Rattus norvegicus = test: Antiinflammatory activity in rat assessed as inhibition of formaldehyde-induced paw edema at 100 mg/kg, po qd for 4 days administered 1 hr before formaldehyde challenge measured 2 hrs post formaldehyde challenge relative to untreated control; assay type: functional
Procedure, shortened: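 Rats dosed orally at 100 mg/kg once daily for 4 d, with an indomethacin reference and a vehicle control. Right hind paw volume measured by plethysmometer before challenge. 0.2 mL of 10% w/v formaldehyde injected subplantar 1 h after drug. Paw volume measured 1 and 2 h after injection. Results given as % inhibition versus control; means, ANOVA with Dunnett's test.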

Mus musculus [1] = test: Analgesic activity against heat induced nociception in Swiss albino mouse assessed as increase in latency at 100 mg/kg, po measured 60 mins post compound dose by hot plate method relative to pretreatment level; assay type: functional
Procedure, shortened: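 Mice; test compounds and indomethacin, each at 100 mg/kg orally as a suspension in 1% carboxymethyl cellulose. Six groups of six animals, with a vehicle negative control. Reaction time recorded at 30 min, 1, 2 and 3 h after treatment, cut-off 10 s. Effect expressed as percentage of the pretreatment level. Values are means.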

Mus musculus [2] = test: Toxicity in mouse assessed as induction of sedation at 500 to 1000 mg/kg, po measured within 24 hrs post dose; assay type: organism-based; parameters: dose 500-1000 mg/kg, route oral; conditions: in vivo
Mus musculus [3] = test: Toxicity in mouse assessed as mortality at 500 mg/kg, po measured 24 hrs post dose; assay type: organism-based; parameters: dose 500 mg/kg, route oral; conditions: in vivo
Mus musculus [4] = test: Toxicity in mouse assessed as induction of muscle relaxation at 500 to 1000 mg/kg, po measured within 24 hrs post dose; assay type: organism-based; parameters: dose 500-1000 mg/kg, route oral; conditions: in vivo
Mus musculus [5] = test: Toxicity in mouse assessed as induction of calmness at 500 to 1000 mg/kg, po measured within 24 hrs post dose; assay type: organism-based; parameters: dose 500-1000 mg/kg, route oral; conditions: in vivo
Mus musculus [6] = test: Toxicity in mouse assessed as mortality at 750 mg/kg, po measured 24 hrs post dose; assay type: organism-based; parameters: dose 750 mg/kg, route oral; conditions: in vivo
Mus musculus [7] = test: Toxicity in mouse assessed as incidence of toxic symptoms at 750 mg/kg, po measured 24 hrs post dose; assay type: organism-based; parameters: dose 750 mg/kg, route oral; conditions: in vivo
Mus musculus [8] = test: Toxicity in mouse assessed as incidence of toxic symptoms at 1000 mg/kg, po measured 24 hrs post dose; assay type: organism-based; parameters: dose 1000 mg/kg, route oral; conditions: in vivo
Mus musculus [9] = test: Toxicity in mouse assessed as mortality at 1000 mg/kg, po measured 24 hrs post dose; assay type: organism-based; parameters: dose 1000 mg/kg, route oral; conditions: in vivo
Mus musculus [10] = test: Toxicity in mouse assessed as incidence of toxic symptoms at 500 mg/kg, po measured 24 hrs post dose; assay type: organism-based; parameters: dose 500 mg/kg, route oral; conditions: in vivo
Mus musculus [11] = test: Toxicity in mouse assessed as induction of urination at 500 to 1000 mg/kg, po measured within 24 hrs post dose; assay type: organism-based; parameters: dose 500-1000 mg/kg, route oral; conditions: in vivo

Structure (SMILES)	inhibition in vivo at 100 mg/kg (Rattus norvegicus) [%]	Activity (Mus musculus [1])	Activity (Mus musculus [2])	Activity (Mus musculus [3])	Activity (Mus musculus [4])	Activity (Mus musculus [5])	Activity (Mus musculus [6])	Activity (Mus musculus [7])	Activity (Mus musculus [8])	Activity (Mus musculus [9])	Activity (Mus musculus [10])	Activity (Mus musculus [11])
CN1CCN(c2nc(-c3ccccc3)nc3ccccc23)CC1	45.2	86.2%										
COc1ccc2c(c1)c(CC(=O)O)c(C)n2C(=O)c1ccc(Cl)cc1 [INDOMETHACIN]	78.3	97.5%										
CC1CCN(c2nc(-c3ccc(Cl)cc3)nc3ccc(Br)cc23)CC1	55.1	85.2%										
Ic1ccc2nc(-c3ccccc3)nc(N3CCN(c4ccccc4)CC3)c2c1	39.2	inactive	Toxic	Non-toxic	Toxic	Toxic	Non-toxic	Non-toxic	Non-toxic	Non-toxic	Non-toxic	
Clc1ccc(-c2nc(N3CCN(c4ccccc4)CC3)c3ccccc3n2)cc1	12.6	inactive										
c1ccc(-c2nc(N3CCN(c4ccccc4)CC3)c3ccccc3n2)cc1	77.4	107.3%		Non-toxic			Non-toxic	Non-toxic	Non-toxic	Non-toxic	Non-toxic	Toxic
c1ccc(-c2nc(N3CCC(c4ccccc4)CC3)c3ccccc3n2)cc1	85.3	153.8%		Non-toxic			Non-toxic	Non-toxic	Non-toxic	Non-toxic	Non-toxic	
CCOC(=O)C1CCN(c2nc(-c3ccccc3)nc3ccccc23)CC1	70.3	98.5%		Non-toxic			Non-toxic	Non-toxic	Non-toxic	Non-toxic	Non-toxic	
CN1CCN(c2nc(-c3ccc(Cl)cc3)nc3ccc(I)cc23)CC1	17	inactive										
Clc1ccc(-c2nc(N3CCN(c4ccccc4)CC3)c3cc(Br)ccc3n2)cc1	16.2	inactive	Toxic	Non-toxic	Toxic	Toxic	Non-toxic	Non-toxic	Non-toxic	Non-toxic	Non-toxic	
CC1CCN(c2nc(-c3ccc(Cl)cc3)nc3ccccc23)CC1	55.1	inactive										
Brc1ccc2nc(-c3ccccc3)nc(N3CCC(c4ccccc4)CC3)c2c1	57.6	89.8%		Non-toxic			Non-toxic	Non-toxic	Non-toxic	Non-toxic	Non-toxic	
CN1CCN(c2nc(-c3ccc(Cl)cc3)nc3ccccc23)CC1	37	inactive										
CC1CCN(c2nc(-c3ccccc3)nc3ccccc23)CC1	69	88%										
CC1CCN(c2nc(-c3ccc(Cl)cc3)nc3ccc(I)cc23)CC1	45.8	82.3%										
Clc1ccc(-c2nc(N3CCC(c4ccccc4)CC3)c3ccccc3n2)cc1	53.7	87.3%										
Clc1ccc(-c2nc(N3CCC(c4ccccc4)CC3)c3cc(Br)ccc3n2)cc1	50	106.1%		Non-toxic			Non-toxic	Non-toxic	Non-toxic	Non-toxic	Non-toxic	Toxic
CC1CCN(c2nc(-c3ccccc3)nc3ccc(Br)cc23)CC1	57.8	inactive										
Ic1ccc2nc(-c3ccccc3)nc(N3CCC(c4ccccc4)CC3)c2c1	82.5	110.2%		Non-toxic			Non-toxic	Non-toxic	Non-toxic	Non-toxic	Non-toxic	Toxic
CN1CCN(c2nc(-c3ccc(Cl)cc3)nc3ccc(Br)cc23)CC1	20	inactive										
Nc1nnc(C2CCN(c3nc(-c4ccccc4)nc4ccccc34)CC2)s1	73	83.2%	Toxic	Non-toxic	Toxic	Toxic	Non-toxic	Non-toxic	Non-toxic	Non-toxic	Non-toxic	
O=c1[nH]nc(C2CCN(c3nc(-c4ccccc4)nc4ccccc34)CC2)s1	12.7	81.5%		Non-toxic			Non-toxic	Non-toxic	Non-toxic	Non-toxic	Non-toxic	
Clc1ccc(-c2nc(N3CCN(c4ccccc4)CC3)c3cc(I)ccc3n2)cc1	13.5	inactive										
Brc1ccc2nc(-c3ccccc3)nc(N3CCN(c4ccccc4)CC3)c2c1	40.7	inactive										
Clc1ccc(-c2nc(N3CCC(c4ccccc4)CC3)c3cc(I)ccc3n2)cc1	41.4	inactive										
CN1CCN(c2nc(-c3ccccc3)nc3ccc(Br)cc23)CC1	45	inactive										
CN1CCN(c2nc(-c3ccccc3)nc3ccc(I)cc23)CC1	39.6	inactive										
S=c1[nH]nc(C2CCN(c3nc(-c4ccccc4)nc4ccccc34)CC2)s1	71.3	88%		Non-toxic			Non-toxic	Non-toxic	Non-toxic	Non-toxic	Non-toxic	
CC1CCN(c2nc(-c3ccccc3)nc3ccc(I)cc23)CC1	56.4	85.7%										
